ChEMBL document CHEMBL5500386, “Design, synthesis and bioactivity evaluation of 4-hydroxycoumarin derivatives as potential anti-inflammatory agents against acute lung injury and colitis” (Eur J Med Chem, 2024)
Active and inactive are the calls of the source. No cut-off for these calls is given here.

Experiments:
J774.A1 [1] = experiment: Antiinflammatory activity in LPS-induced mouse J774.A1 cells assessed as inhibition of IL-6 production pretreated for 30 mins followed by LPS stimulation and measured after 24 hrs by ELISA; assay type: functional, cell-based
Method in brief: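 Cells pretreated 30 min with a gradient of concentrations (2.5–10 μM range) or DMSO, then given LPS 0.5 μg/mL for 24 h. IL-6 in medium measured by ELISA and normalised to living cell number by MTT. Expressed as % of the LPS group, mean ± SEM of triplicates. IC50 taken from the concentration-response.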

THP-1 = experiment: Antiinflammatory activity in LPS-induced human THP-1 cells assessed as reduction in IL-6 mRNA transcription pretreated for 2 hrs followed by LPS stimulation and measured after 6 hrs by RT-qPCR analysis; assay type: functional, cell-based; details: dose 2.5-10 µM
Method in brief: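 J774A.1 or THP-1 cells pretreated with compound for 2 h, then LPS 0.5 μg/mL for 6 h, in triplicate. Total RNA extracted and reverse-transcribed. IL-6 quantified by RT-qPCR over 40 cycles and normalised to β-actin.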

J774.A1 [2] = experiment: Inhibition of LPS-induced MAPK activation in mouse J774.A1 cells assessed as reduction in p38 phosphorylation at 5 to 20 uM pretreated for 2 hrs followed by LPS stimulation and measured after 30 mins by Western blot analysis; assay type: cell-based; details: dose 5-20 µM, time 2.5 hrs
Method in brief: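 J774A.1 macrophages pretreated with 20, 10 or 5 μM for 2 h, then LPS 0.5 μg/mL for 30 min. RIPA lysates quantified by Bradford. 40 μg run on 12.5 % SDS-PAGE and transferred to PVDF. Blocked 1.5 h in BSA, primary antibody overnight at 4 °C, secondary 2 h at room temperature, detected by ECL.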

[3] = target: Mitogen-activated protein kinase 9 (Homo sapiens) (UniProt P45984); experiment: Inhibition of JNK2 (unknown origin) at 10 uM relative to control
Sequence of Mitogen-activated protein kinase 9 (Homo sapiens) (P45984 whole entry, looked up): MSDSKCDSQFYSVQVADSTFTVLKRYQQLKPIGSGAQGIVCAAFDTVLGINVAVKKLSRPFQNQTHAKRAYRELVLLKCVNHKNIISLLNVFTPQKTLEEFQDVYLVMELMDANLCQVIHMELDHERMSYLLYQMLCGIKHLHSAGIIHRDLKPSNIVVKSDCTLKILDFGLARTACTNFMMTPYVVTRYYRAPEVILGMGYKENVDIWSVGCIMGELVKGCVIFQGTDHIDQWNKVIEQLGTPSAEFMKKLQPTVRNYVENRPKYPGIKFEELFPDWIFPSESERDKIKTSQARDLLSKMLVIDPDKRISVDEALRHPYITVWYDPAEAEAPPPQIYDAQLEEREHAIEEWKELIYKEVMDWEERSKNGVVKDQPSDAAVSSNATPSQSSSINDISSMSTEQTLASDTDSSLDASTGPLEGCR

[4] = target: T1, Inhibitor of nuclear factor kappa-B kinase subunit beta (Homo sapiens) (UniProt O14920); experiment: Inhibition of IKKbeta (unknown origin) at 10 uM relative to control
T1 sequence (whole entry): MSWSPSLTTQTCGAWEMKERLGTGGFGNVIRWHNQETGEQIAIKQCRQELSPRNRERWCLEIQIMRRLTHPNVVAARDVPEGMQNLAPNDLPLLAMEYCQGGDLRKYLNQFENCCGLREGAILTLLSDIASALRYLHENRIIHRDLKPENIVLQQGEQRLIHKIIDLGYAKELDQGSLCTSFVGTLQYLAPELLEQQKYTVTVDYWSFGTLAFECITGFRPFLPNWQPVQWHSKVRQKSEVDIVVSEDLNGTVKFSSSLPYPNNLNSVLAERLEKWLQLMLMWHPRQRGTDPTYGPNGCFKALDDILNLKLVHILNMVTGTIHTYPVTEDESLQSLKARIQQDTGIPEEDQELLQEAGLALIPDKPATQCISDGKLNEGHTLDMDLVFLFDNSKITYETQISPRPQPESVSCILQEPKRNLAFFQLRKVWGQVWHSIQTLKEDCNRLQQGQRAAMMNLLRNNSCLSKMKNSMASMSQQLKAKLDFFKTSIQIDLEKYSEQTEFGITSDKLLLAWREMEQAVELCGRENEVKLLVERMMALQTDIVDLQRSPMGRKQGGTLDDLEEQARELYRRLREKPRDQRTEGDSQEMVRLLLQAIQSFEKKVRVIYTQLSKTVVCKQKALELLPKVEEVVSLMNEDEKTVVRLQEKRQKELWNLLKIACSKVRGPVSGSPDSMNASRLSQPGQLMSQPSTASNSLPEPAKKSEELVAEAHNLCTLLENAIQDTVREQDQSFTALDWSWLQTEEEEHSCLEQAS

Mus musculus [5] = experiment: Protection against LPS-induced C57BL/6 mouse model of acute lung injury assessed as reduction in thickening of the alveolar septum in lungs at 20 mg/kg, po administered 3 times for every 12 hrs followed by LPS stimulation at 5 mg/kg and measured after 6 hrs by H and E staining based analysis; assay type: functional, organism-based; details: time 30.0 hrs
Method in brief: (§1)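 LPS-induced ALI in C57BL/6 mice: 20 mg/kg orally three times at 12 h intervals, then intratracheal LPS 5 mg/kg, killed at 6 h. Lungs paraffin-embedded, cut into 5 μm sections and H&E stained. Viewed at ×20.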

Mus musculus [6] = experiment: Protection against LPS-induced C57BL/6 mouse model of acute lung injury assessed as reduction in immune markers in lungs at 20 mg/kg, po administered 3 times for every 12 hrs followed by LPS stimulation at 5 mg/kg and measured after 6 hrs by H and E staining based analysis; assay type: functional, organism-based; details: time 30.0 hrs; method in brief: as §1
Mus musculus [7] = experiment: Protection against LPS-induced C57BL/6 mouse model of acute lung injury assessed as reduction in interstitial edema in lungs at 20 mg/kg, po administered 3 times for every 12 hrs followed by LPS stimulation at 5 mg/kg and measured after 6 hrs by immunohistochemical staining based analysis; assay type: functional, organism-based; details: time 30.0 hrs
Method in brief: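 LPS-induced ALI in C57BL/6 mice: 20 mg/kg orally three times at 12 h intervals, then intratracheal LPS 5 mg/kg, lungs taken at 6 h. F4/80 IHC: xylene deparaffinisation, citrate pH 6 retrieval for 25 min, primary antibody at 4 °C for 12 h, secondary 1:2000, DAB and hematoxylin. Viewed at ×20.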

Mus musculus [8] = experiment: Antiinflammatory activity in DSS-induced male C57BL/6 mouse model of inflammatory bowel disease assessed as normal appearance of goblet cells at 20 mg/kg, IG administered with compound and DSS for 7 days followed by DSS replacement with distilled water for 3 days by H and E staining based analysis; assay type: functional, organism-based; details: time 10.0 day
[9] = Acute toxicity in male ICR mouse assessed as adverse effects at 500 to 1000 mg/kg, po administered daily for 10 days and measured daily; assay type: organism-based; details: in vivo, 240 h, dose 500-1000 mg/kg, time 10 day
Method in brief: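 Male ICR mice (8 weeks, 30 g ± 2 g), acclimatised 1 week, randomised into 1000 mg/kg, 500 mg/kg and untreated control groups (n = 24 total). Dosed by daily gavage, compound dissolved in 0.5 % DMSO then added to normal saline. Body weight and behaviour recorded daily. Euthanised after 10 days; heart, liver, spleen, lung and kidney examined by H&E staining.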

[10] = Half life in male Sprague-Dawley rat at 1 mg/kg, iv measured upto 24 hrs by triple quadrupole mass spectrometric analysis; assay type: ADME, organism-based; details: in vivo
Method in brief: (§2)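 Male SD rats (8 weeks, 200 g ± 20 g), n = 3 per route. Oral: 10 mg/kg by gavage in 0.05 % DMSO/normal saline, tail-vein blood at 13 times from 10 min to 24 h. IV: 1 mg/kg tail vein in 5 % DMSO/30 % PEG400/65 % saline, 14 samples from 5 min to 24 h. Heparinised plasma precipitated with acetonitrile containing internal standard. Non-compartmental analysis on mean concentrations.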

[11] = Cmax in male Sprague-Dawley rat at 10 mg/kg, po measured upto 24 hrs by triple quadrupole mass spectrometric analysis; assay type: ADME, organism-based; details: in vivo
[12] = Half life in male Sprague-Dawley rat at 10 mg/kg, po measured upto 24 hrs by triple quadrupole mass spectrometric analysis; assay type: ADME, organism-based; details: in vivo; method in brief: as §2
[13] = Oral bioavailability in male Sprague-Dawley rat at 10 mg/kg measured upto 24 hrs by triple quadrupole mass spectrometric analysis; assay type: ADME, organism-based; details: in vivo; method in brief: as §2

Q: For `CC(=O)N1CCN(CCOc2cc(=O)oc3ccccc23)CC1`, which IC50 (J774.A1 [1]) is on record?
A: 4.57 µM

Q: And the Activity (J774.A1 [1]; time 24.5 hrs)?
A: Dose-Dependent Effect

Q: And the Activity (THP-1)?
A: Dose-Dependent Effect

Q: And the inhibition (J774.A1 [2])?
A: Active

Q: What about the inhibition [3] of the same compound?
A: 5.93%

Q: What about the inhibition [4] of the same compound?
A: -9.11%

Q: What about the Activity (Mus musculus [5]) of the same compound?
A: Active

Q: And the Activity (Mus musculus [6])?
A: Active

Q: And the Activity (Mus musculus [7])?
A: Active

Q: And the Activity (Mus musculus [8])?
A: Active

Q: And the Activity [9]?
A: Non-Toxic

Q: And the half-life [10]?
A: 0.31 h

Q: What about the Cmax [11] of the same compound?
A: 1010 ng/mL

Q: And the half-life [12]?
A: 2.36 h

Q: And the bioavailability [13]?
A: 28.7%
